Legend:
[1] = species on record: Oryctolagus cuniculus; assay: Compound was evaluated for antagonism of angiotensin II induced contraction of rabbit aorta rings.; type: functional; conditions: read-out: pA2 (converted)
Summary of the method: (§1)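 Paired rabbit aortic rings: control ring given increasing AII concentrations at 30-min intervals; second ring given AII with antagonist added 5 min beforehand. Responses expressed as % of control ring maximal contraction; pD2 for AII from concentration-response curves, pA2 by Schild analysis.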

[2] = target: T1, Type-1 angiotensin II receptor B (Rattus norvegicus, UniProt P29089); assay: Activity against high affinity Angiotensin II receptor, type 1 was measured from the ability to inhibit [125I]angiotensin II binding to rat uterine membrane.
T1 sequence (P29089 whole entry): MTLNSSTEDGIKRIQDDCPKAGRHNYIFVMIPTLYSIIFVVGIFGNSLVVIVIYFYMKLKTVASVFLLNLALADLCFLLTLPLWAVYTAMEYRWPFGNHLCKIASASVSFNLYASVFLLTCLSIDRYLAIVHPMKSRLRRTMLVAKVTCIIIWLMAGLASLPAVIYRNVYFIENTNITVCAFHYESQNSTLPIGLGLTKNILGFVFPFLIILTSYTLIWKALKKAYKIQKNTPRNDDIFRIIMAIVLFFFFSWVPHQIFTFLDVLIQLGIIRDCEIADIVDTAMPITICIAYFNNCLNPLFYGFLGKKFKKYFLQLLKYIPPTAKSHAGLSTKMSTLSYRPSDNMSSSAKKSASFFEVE

[3] = target: T2, Type-2 angiotensin II receptor (Rattus norvegicus, UniProt P35351); assay: Activity against low affinity Angiotensin II receptor, type 2 was measured from the ability to inhibit [125I]angiotensin II binding to rat uterine membrane
T2 sequence (P35351 whole entry): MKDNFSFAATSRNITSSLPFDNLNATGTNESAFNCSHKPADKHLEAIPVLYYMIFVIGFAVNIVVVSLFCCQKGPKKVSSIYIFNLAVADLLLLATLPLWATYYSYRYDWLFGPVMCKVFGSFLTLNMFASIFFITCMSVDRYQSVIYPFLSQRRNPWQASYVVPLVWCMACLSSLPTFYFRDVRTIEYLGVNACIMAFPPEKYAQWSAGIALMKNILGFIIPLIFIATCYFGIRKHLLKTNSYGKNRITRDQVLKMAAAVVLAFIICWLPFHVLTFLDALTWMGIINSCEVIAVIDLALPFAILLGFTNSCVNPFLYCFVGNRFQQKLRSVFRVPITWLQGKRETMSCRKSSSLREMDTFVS

[4] = species on record: Oryctolagus cuniculus; assay: Evaluated for antagonism of angiotensin II induced contraction of rabbit aorta rings; type: functional; conditions: read-out: pA2 (converted); summary of the method: as §1

Structure (SMILES) | IC50 [2] [nM] | IC50 [3] [nM] | Kb [1] [nM] | Kb [4] [nM]
CCCCc1nc(Cl)c(CO)n1Cc1ccc(-c2ccccc2-c2nnn[nH]2)cc1 [LOSARTAN] |  |  | 7.94 | 
CCCCc1nc(CCCC)n(Cc2ccc(-n3c(Cl)cc(Cl)c3-c3nnn[nH]3)cc2)n1 | 52 | 810000 |  | 20
CCCCc1nc(CCCC)n(Cc2ccc(-n3ccc(-c4nnn[nH]4)c3)cc2)n1 |  | 220000 |  | 
CCCCc1nc(Cl)c(CO)n1Cc1ccc(-n2cccc2C(=O)O)cc1 |  |  | 1260 | 

More lines, main results first:

IC50 [2] [nM] | IC50 [3] [nM] | Structure (SMILES) | Kb [1] [nM] | Kb [4] [nM]
6.5 |  | CCCCc1nc(CCCC)n(Cc2ccc(-c3ccccc3-c3nnn[nH]3)cc2)n1 |  | 
170 | 3300 | CCCCc1nc(Cl)c(CO)n1Cc1ccc(-c2ccccc2C(=O)O)cc1 |  | 
